The values that follow come from PubChem BioAssay.

Active and inactive are the calls of the source.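 Rule for the calls, unless noted: active = duplicate-averaged activation above buffer control mean plus 5 SD of those controls; inactive = the rest.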

Sequence of Potassium voltage-gated channel subfamily KQT member 1 (Homo sapiens) (P51787 whole entry, looked up): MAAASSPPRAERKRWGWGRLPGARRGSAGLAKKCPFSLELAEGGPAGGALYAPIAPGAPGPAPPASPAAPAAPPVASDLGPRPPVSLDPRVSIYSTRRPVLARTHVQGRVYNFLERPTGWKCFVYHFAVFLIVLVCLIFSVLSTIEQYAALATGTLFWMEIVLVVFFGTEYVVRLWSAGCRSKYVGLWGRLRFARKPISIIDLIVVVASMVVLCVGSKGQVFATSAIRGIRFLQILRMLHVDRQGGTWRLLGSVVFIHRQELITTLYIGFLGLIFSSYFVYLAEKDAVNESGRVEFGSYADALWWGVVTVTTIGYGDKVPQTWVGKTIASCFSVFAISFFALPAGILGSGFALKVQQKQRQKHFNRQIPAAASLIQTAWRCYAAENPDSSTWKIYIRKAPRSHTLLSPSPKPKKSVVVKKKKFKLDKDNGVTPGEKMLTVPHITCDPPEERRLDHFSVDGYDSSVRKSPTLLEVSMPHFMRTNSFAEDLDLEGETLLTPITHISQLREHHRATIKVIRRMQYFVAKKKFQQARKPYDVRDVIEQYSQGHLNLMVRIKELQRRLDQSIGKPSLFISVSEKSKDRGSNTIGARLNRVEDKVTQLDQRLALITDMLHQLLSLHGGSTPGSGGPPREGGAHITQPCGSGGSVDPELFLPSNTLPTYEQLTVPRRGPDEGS

Test system in the first test: not listed separately
Nature of the test: nonspecific flux increase, KCNQ1-free cells – parental CHO cells, counter-screen for KCNQ1 potentiator project (AID 493006). The settings on record: parental CHO-K1 cells, FluxOR thallium flux, at 10 µM; stronger effect = higher value. An outline of the steps:
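Test system: parental CHO-K1 cells, FluxOR dye-loaded / Probe or stimulus: potassium plus thallium depolarizing stimulus, 5x stock 12.5 mM K2SO4, Tl2SO4 / Timing: overnight 37 °C plating, 90 min dye, 20 min dark compound / Measured by: kinetic thallium-flux fluorescence / Read-out: max-minus-min fluorescence over baseline, percent of buffer-to-R-L3 span / Benchmarks: buffer and R-L3 controls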
In general terms: The purpose of a counterscreen is to sort out artefacts and off-target activity.
Regarding `CC1CCCC(NC(=S)NC(=O)c2ccccc2Br)C1C` (stereo not given), the outcome was inactive.
The same measure, in the same setting: next, `Cc1cc(SCNC(=O)c2ccccc2)ncn1`: “inactive”.
Regarding `CCC1CCCCN1C(=S)NC(=O)c1cccs1` (stereo not given), the activation is 470% (active).
Consider `C/C(=N\NC(=S)Nc1ccc(C)cc1)c1cc2ccccc2o1`, for which the outcome was inactive.
Take `COc1cccc(-c2nnc(Nc3nc4c(F)cccc4s3)o2)c1`: the activation was 278% (active).
Take `CN(C)S(=O)(=O)c1ccc(Cl)c(NC(=O)CN2CCCCCC2)c1`: the outcome was inactive.
As for `Cc1cnc(NC(=O)c2ccc(-c3nc4ccccc4s3)o2)s1`, the outcome was inactive.
For `COCCCNC(=O)CC(NS(=O)(=O)c1ccc(F)cc1)c1ccc(OC)cc1` (stereo not given), the result was inactive.
In the case of `O=C(/C=C/c1ccc(Br)cc1)NC(=S)Nc1ccc(S(=O)(=O)Nc2nccs2)cc1`, the outcome was inactive.
Consider `C/C(=N\NC(=O)C1COc2ccccc2O1)c1ccc(N2CCOCC2)cc1` (stereo not given), for which the outcome was inactive.
`CCCCCCCCCCCC(=O)NC(Cc1ccc(OC)c([N+](=O)[O-])c1)C(=O)O` (stereo not given): the activation is 372% (active).
As for `CCCc1cc(=O)n2[nH]cc(-c3ccc(Cl)cc3)c2n1`, the activation was 168% (active).
`CSc1nc(Nc2ccc(Cl)cc2)c(C#N)c(=O)[nH]1`: the result was inactive.
On to `S=c1nn[nH]n1C12CC3CC(CC(C3)C1)C2`, for which the activation is 206% (active).
On to `O=c1c2c(-c3ccco3)csc2nc(SCc2cn3cccnc3n2)n1-c1ccccc1`, for which the result was inactive.
Turning to `O=C(NC(=S)Nc1ccc2c(c1)OCCO2)c1ccco1`, the activation was 206% (active).
As to `O=C(N/N=C/c1ccccn1)c1sc2ccccc2c1Cl`, the activation was 156% (active).
As to `COc1cc(CNCCN2CCOCC2)ccc1OCc1ccc(Cl)cc1Cl`, the result was inactive.
On the same count and under the same terms, next, `COc1ccccc1NC(=O)Cn1cnc2c(oc3nc4c(cc32)CCCC4)c1=O`: “inactive”.
On to `Cc1ccc(C2C(/C=C3/SC(=S)NC3=O)=C(c3cccs3)Oc3ccccc32)cc1` (stereo not given), for which the activation is 142% (active).
`Cc1ccc(OCCCC(=O)NCc2ccco2)c(C)c1`: the result was inactive.
Turning to `COc1cc2c3nnc(-c4ccccc4)c-3cn(Cc3ccc(F)cc3)c2cc1OC`, the result was inactive.
Still for that read-out and setting: next, `CC(C)c1nc2n[nH]c(N)c2c2c1CCCC2`: “inactive”; `CC(=O)N1N=C(N)SC12CCCC2`: “inactive”; `O=C(/C=C/c1ccccc1)C1C(=O)c2ccccc2C1=O`: “inactive”.
Turning to `O=C(NC(=S)N1CCCC1)c1ccc(Cl)cc1`, the activation is 150% (active).
Turning to `O=c1cc(N2CCc3ccccc32)[nH]c(=O)n1Cc1ccc(F)cc1`, the result was inactive.
For the molecule `O=C(NC(=S)N1CCCCCC1)c1ccccc1`, the outcome was inactive.
Consider `COc1ccc(CCN=C(N)NS(=O)(=O)c2ccc(F)cc2)cc1OC`, for which the result was inactive.
On the same count and under the same terms, next, `COc1cccc2sc(N(CCCN(C)C)C(=O)c3ccc(S(=O)(=O)N4CCCc5ccccc54)cc3)nc12`: “inactive”.
On the same count and under the same terms, next, `c1ccc(-n2cnc3cc(NCc4cccs4)ccc32)cc1`: “inactive”; `CN(CCCNC(=O)CSc1cc(=O)n(C)c2ccc(Cl)cc12)Cc1ccccc1`: “inactive”.
For `COc1cccc(N=Nc2ccc3cccnc3c2O)c1`, the activation was 154% (active).
Take `Cc1ccc(-c2noc(CCC(=O)Nc3ccccc3N3CCN(C)CC3)n2)cc1`: the result was inactive.
Same read-out and setting: next, `Cc1c(CCC(=O)N2CCC[C@H]2C(=O)O)c(=O)oc2c(C)c3oc4c(c3cc12)CCCC4`: “inactive”; `CCOC(=O)c1cc(CC)sc1NC(=O)CC1Sc2ccc(C(F)(F)F)cc2NC1=O` (stereo not given): “inactive”; `O=C(Nc1nc(=O)c2ccccc2s1)c1ccc(F)cc1`: “inactive”.
As to `O=c1c2cc(Br)ccc2nc(-c2ccccc2)n1O`, the activation is 366% (active).
`C/C(=N/NC(=O)c1cc(C2CC2)[nH]n1)c1cccs1`: the activation was 150% (active).
Regarding `Cc1nn(CCc2nn[nH]n2)c2nc(-c3ccc(C4CCCCC4)cc3)cc(C(F)(F)F)c12`, the activation was 296% (active).

The next test concerns the target Potassium voltage-gated channel subfamily KQT member 1 (Homo sapiens) (UniProt P51787). Put plainly: enhancement of KCNQ1 channel thallium flux – FluxOR thallium flux, CHO cells, duplicates, confirmation (AID 493007;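 active = potentiation averaged over duplicate wells exceeding buffer-only control mean by more than 3 SD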;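 for outcome: cells depolarized by a potassium plus thallium sulfate stimulus after compound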;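 for potentiation: 0% = buffer-only wells and 100% = R-L3 activator control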). The settings on record: KCNQ1 cell line, FluxOR thallium flux fluorescence, at 10 µM; stronger effect = higher value, % of reference activator effect, buffer zero. An outline of the steps: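 Assay system: CHO cells carrying KCNQ1 | Controls: Buffer and R-L3 controls | Schedule: FluxOR dye loading 90 min, compound exposure 20 min, room temperature | Read-out: Baseline-normalized fluorescence change, percent of buffer-to-R-L3 range | Replicates: Each compound tested in duplicate | Technique: Kinetic thallium influx fluorescence with FluxOR dye, 10 s baseline, 110 s post-stimulus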
With `CC1CCCC(NC(=S)NC(=O)c2ccccc2Br)C1C` (stereo not given), the potentiation was 29.5% (active).
As for `Cc1cc(SCNC(=O)c2ccccc2)ncn1`, the outcome was inactive.
As to `CCC1CCCCN1C(=S)NC(=O)c1cccs1` (stereo not given), the potentiation is 216% (active).
Consider `C/C(=N\NC(=S)Nc1ccc(C)cc1)c1cc2ccccc2o1`, for which the potentiation is 97% (active).
`COc1cccc(-c2nnc(Nc3nc4c(F)cccc4s3)o2)c1`: the potentiation is 91.5% (active).
Take `CN(C)S(=O)(=O)c1ccc(Cl)c(NC(=O)CN2CCCCCC2)c1`: the result was inactive.
For `Cc1cnc(NC(=O)c2ccc(-c3nc4ccccc4s3)o2)s1`, the result was inactive.
As to `COCCCNC(=O)CC(NS(=O)(=O)c1ccc(F)cc1)c1ccc(OC)cc1` (stereo not given), the outcome was inactive.
As for `O=C(/C=C/c1ccc(Br)cc1)NC(=S)Nc1ccc(S(=O)(=O)Nc2nccs2)cc1`, the outcome was inactive.
With `C/C(=N\NC(=O)C1COc2ccccc2O1)c1ccc(N2CCOCC2)cc1` (stereo not given), the result was inactive.
For `CCCCCCCCCCCC(=O)NC(Cc1ccc(OC)c([N+](=O)[O-])c1)C(=O)O` (stereo not given), the potentiation was 116% (active).
`CCCc1cc(=O)n2[nH]cc(-c3ccc(Cl)cc3)c2n1`: the potentiation was 36% (active).
As for `CSc1nc(Nc2ccc(Cl)cc2)c(C#N)c(=O)[nH]1`, the result was inactive.
Regarding `S=c1nn[nH]n1C12CC3CC(CC(C3)C1)C2`, the potentiation was 51.5% (active).
For `O=c1c2c(-c3ccco3)csc2nc(SCc2cn3cccnc3n2)n1-c1ccccc1`, the result was inactive.
For `O=C(NC(=S)Nc1ccc2c(c1)OCCO2)c1ccco1`, the potentiation is 108% (active).
`O=C(N/N=C/c1ccccn1)c1sc2ccccc2c1Cl`: the potentiation is 41% (active).
As to `COc1cc(CNCCN2CCOCC2)ccc1OCc1ccc(Cl)cc1Cl`, the outcome was inactive.
As for `COc1ccccc1NC(=O)Cn1cnc2c(oc3nc4c(cc32)CCCC4)c1=O`, the outcome was inactive.
With `Cc1ccc(C2C(/C=C3/SC(=S)NC3=O)=C(c3cccs3)Oc3ccccc32)cc1` (stereo not given), the potentiation is 33% (active).
With `Cc1ccc(OCCCC(=O)NCc2ccco2)c(C)c1`, the outcome was inactive.
Turning to `COc1cc2c3nnc(-c4ccccc4)c-3cn(Cc3ccc(F)cc3)c2cc1OC`, the result was inactive.
Consider `CC(C)c1nc2n[nH]c(N)c2c2c1CCCC2`, for which the result was inactive.
Take `CC(=O)N1N=C(N)SC12CCCC2`: the result was inactive.
On to `O=C(/C=C/c1ccccc1)C1C(=O)c2ccccc2C1=O`, for which the potentiation is 25.5% (active).
For the molecule `O=C(NC(=S)N1CCCC1)c1ccc(Cl)cc1`, the result was inactive.
On to `O=c1cc(N2CCc3ccccc32)[nH]c(=O)n1Cc1ccc(F)cc1`, for which the result was inactive.
In the case of `O=C(NC(=S)N1CCCCCC1)c1ccccc1`, the outcome was inactive.
With `COc1ccc(CCN=C(N)NS(=O)(=O)c2ccc(F)cc2)cc1OC`, the outcome was inactive.
For `COc1cccc2sc(N(CCCN(C)C)C(=O)c3ccc(S(=O)(=O)N4CCCc5ccccc54)cc3)nc12`, the result was inactive.
On to `c1ccc(-n2cnc3cc(NCc4cccs4)ccc32)cc1`, for which the result was inactive.
Same read-out and setting: next, `CN(CCCNC(=O)CSc1cc(=O)n(C)c2ccc(Cl)cc12)Cc1ccccc1`: “inactive”.
With `COc1cccc(N=Nc2ccc3cccnc3c2O)c1`, the potentiation was 29% (active).
In the case of `Cc1ccc(-c2noc(CCC(=O)Nc3ccccc3N3CCN(C)CC3)n2)cc1`, the outcome was inactive.
Take `Cc1c(CCC(=O)N2CCC[C@H]2C(=O)O)c(=O)oc2c(C)c3oc4c(c3cc12)CCCC4`: the outcome was inactive.
In the case of `CCOC(=O)c1cc(CC)sc1NC(=O)CC1Sc2ccc(C(F)(F)F)cc2NC1=O` (stereo not given), the result was inactive.
In the case of `O=C(Nc1nc(=O)c2ccccc2s1)c1ccc(F)cc1`, the result was inactive.
As for `O=c1c2cc(Br)ccc2nc(-c2ccccc2)n1O`, the potentiation was 63.5% (active).
For the molecule `C/C(=N/NC(=O)c1cc(C2CC2)[nH]n1)c1cccs1`, the potentiation was 31.5% (active).
As for `Cc1nn(CCc2nn[nH]n2)c2nc(-c3ccc(C4CCCCC4)cc3)cc(C(F)(F)F)c12`, the potentiation is 58% (active).
